Consider one compound from ChEMBL document CHEMBL4837217, “Design, synthesis, in vitro and in vivo biological evaluation of pyranone-piperazine analogs as potent antileishmanial agents” (Eur J Med Chem, 2021).

Assay [1] concerns Leishmania donovani. Description: Antileishmanial activity against Leishmania donovani MHOM/IN/80/Dd8 infected in BALB/c mouse assessed as reduction in organ intracellular amastigote burden at 25 mg/kg, po for 5 days and measured at 1 week post-treatment by Giemsa staining based assay relative to control. As to conditions: MHOM/IN/80/Dd8, po, 288 h, time 12 day. Format: functional. An outline of the steps: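 Female BALB/c mice (20–25 g), 5/group, infected iv with 2 × 10^7 stationary-phase L. donovani promastigotes. Reference drug given orally at 25 mg/kg daily for 5 consecutive days. Sacrificed day 7 post-treatment. Liver and spleen impression smears fixed in methanol, stained with 30% Giemsa for 2 h. Amastigotes/1000 nucleated cells counted and expressed as LDU.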

Assay [2] concerns Leishmania donovani. Put plainly: Antileishmanial activity against amastigote stage of Leishmania donovani MHOM/IN/80/Dd8 harboring luciferase gene infected in mouse J774 cells assessed as parasite growth inhibition at 50 uM incubated for 72 hrs by Steady-Glo reagent based luciferase assay. Format: functional. As to conditions: MHOM/IN/80/Dd8, J774. An outline of the steps: (§1)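 J774 murine macrophages, 4 × 10⁴ cells/well in RPMI with 10% FBS for 24 h, are infected for 24 h at 37 °C, 5% CO₂ with stationary-phase luciferase-transfected L. donovani Dd8 promastigotes at a 1:8 macrophage:parasite ratio. Compounds are dissolved in DMSO. Luminescence is read after Steady-Glo is added in PBS. IC₅₀ is taken from a four-parameter Hill nonlinear regression. Miltefosine is the reference.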

Assay [3] deals with Leishmania donovani. Description: Antileishmanial activity against log phase of Leishmania donovani MHOM/IN/80/Dd8 promastigotes assessed as reduction in cell viability at 25 uM incubated for 72 hrs by MTT assay. Format: functional. Summed up: (§2)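 Log-phase luciferase-transfected L. donovani Dd8 promastigotes (M199 + 10% FBS, 24 °C) treated with compounds at 25 and 50 µM in DMSO, with 0.1% DMSO vehicle control. After 72 h, MTT added 4 h. Formazan dissolved in DMSO, read at 570 nm. Percent inhibition reported as mean ± SD of at least three independent experiments in replicate.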
A general note: Tetrazolium dyes change colour on reduction, which living cells bring about.

The test system of assay [4] is Leishmania donovani. Put plainly: Antileishmanial activity against log phase of Leishmania donovani MHOM/IN/80/Dd8 promastigotes assessed as reduction in cell viability at 50 uM incubated for 72 hrs by MTT assay. Format: functional. An outline of the steps:
as §2

Assay [5] deals with Splenocyte. Description: Immunomodulatory activity in BALB/c mouse infected with Leishmania donovani amastigotes assessed as decrease in TGF-beta level in splenocytes supernatants at 25 mg/kg, po for 5 days. The conditions noted are these: time 5.0 day. Format: functional, organism-based.
Assay [6] deals with Splenocyte. Put plainly: Immunomodulatory activity in BALB/c mouse infected with Leishmania donovani amastigotes assessed as increase in IL-12 level in splenocytes supernatants at 25 mg/kg, po for 5 days. It counts as functional, organism-based. The conditions noted are these: time 5.0 day.
Assay [7] has as its system Splenocyte. Put plainly: Immunomodulatory activity in BALB/c mouse infected with Leishmania donovani amastigotes assessed as increase in IFN-gamma level in splenocytes supernatants at 25 mg/kg, po for 5 days. It counts as functional, organism-based. As to conditions: time 5.0 day.
Assay [8] concerns Splenocyte. Description: Immunomodulatory activity in BALB/c mouse infected with Leishmania donovani amastigotes assessed as decrease in IL-10 level in splenocytes supernatants at 25 mg/kg, po for 5 days. The conditions noted are these: time 5.0 day. Format: functional, organism-based.
Assay [9] concerns Leishmania donovani. Put plainly: Antileishmanial activity against amastigote stage of Leishmania donovani MHOM/IN/80/Dd8 harboring luciferase gene infected in mouse J774 cells assessed as parasite growth inhibition incubated for 72 hrs by Steady-Glo reagent based luciferase assay. Format: functional, organism-based. The conditions noted are these: MHOM/IN/80/Dd8, J774, 72 h. An outline of the steps:
as §1

Assay [10] has as its system Leishmania donovani. Put plainly: Antileishmanial activity against amastigote stage of Leishmania donovani MHOM/IN/80/Dd8 harboring luciferase gene infected in mouse J774 cells assessed as parasite growth inhibition at 25 uM incubated for 72 hrs by Steady-Glo reagent based luciferase assay. As to conditions: MHOM/IN/80/Dd8, J774. Format: functional. Summed up:
as §1

The source made the active and inactive calls. No cut-off for these calls is given here. Some results are limits rather than exact numbers.

With `CCCCCCCCCCCCCCCCOP(=O)([O-])OCC[N+](C)(C)C` [MILTEFOSINE], the inhibition in vivo at 25 mg/kg in the assay with Leishmania donovani [1] is over 97%. Also, the inhibition at 50 µM in the assay with Leishmania donovani [2] turned out to be 95.3%; in the assay on Leishmania donovani [4], 99.7%. Also, the results for the inhibition at 25 µM in the assay on Leishmania donovani [3] and with Leishmania donovani [10] were 99.4% and 91.2%, respectively. The outcome in the assay on Splenocyte [5], in the assay on Splenocyte [6], with Splenocyte [7] and in the assay on Splenocyte [8] was Active. In addition, the IC50 with Leishmania donovani [9] was determined as 12.8 µM.

As usually defined, the inhibition in vivo is the change of the read-out against control, counted positive when it falls. By inhibition is commonly meant the relative decrease from the control value, in per cent. Usually IC50 stands for the concentration that inhibits the measured activity by half.
